13 molecules from ChEMBL document CHEMBL3751823, “Design, synthesis and antitrypanosomal activities of 2,6-disubstituted-4,5,7-trifluorobenzothiophenes” (Eur J Med Chem, 2016) can be followed below.

For data set [1], the system named is Trypanosoma brucei rhodesiense. In words: Antitrypanosomal activity against Trypanosoma brucei rhodesiense STIB 900 after 72 hrs by alamar blue assay. The format is functional, organism-based. As to conditions: STIB 900, 72 h. In outline:
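Bloodstream forms of clone STIB 900 (patient isolate, Tanzania 1982), 1 × 10^3 per well, exposed to 3-fold serial dilutions from a top concentration of 30 μg/ml. DMSO stocks were diluted in medium. Incubation 72 h at 37 °C, 5% CO2, in triplicate. Alamar Blue was then added for 2-4 h more. Fluorescence read at ex 530/em 580 nm, IC50 by curve fit.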
In general terms: Alamar Blue is a resazurin reagent that responds to reducing activity.

In a further data set the test system is MCF7. Put plainly: Cytotoxicity against human MCF7 cells assessed as inhibition of cell proliferation. It counts as cell-based.
Data set [2] is described as follows: Selectivity index, ratio of IC50 for cytotoxicity against human MCF7 cells to IC50 for Trypanosoma brucei rhodesiense STIB 900. The format is toxicity, cell-based. The settings on record: read-out: Ratio IC50.

pIC50: −log10 of the molar value.

As to `COC(=O)c1cc2c(F)c(F)c(Oc3ccccc3Br)c(F)c2s1`, the negative logarithm of the IC50 (pIC50) in data set [1] is 4.52; in the data set with MCF7 it was less than 4.60.
With `COC(=O)c1cc2c(F)c(F)c(-n3cnc4ccccc43)c(F)c2s1`, the pIC50 in data set [1] is 6.22; in the data set with MCF7, less than 4.92. In addition, the selectivity ratio in data set [2] was more than 20.
As for `COC(=O)c1cc2c(F)c(F)c(Sc3ccccc3Br)c(F)c2s1`, the negative logarithm of the IC50 (pIC50) was 4.92 in data set [1] and less than 4.60 in the data set on MCF7.
For the molecule `COC(=O)c1cc2c(F)c(F)c(Sc3ccc(C(C)(C)C)cc3)c(F)c2s1`, the negative-log IC50 (pIC50) is 4.17 in data set [1] and less than 4.30 in the data set on MCF7.
For the molecule `COC(=O)c1cc2c(F)c(F)c(-n3ccnc3)c(F)c2s1`, the pIC50 in data set [1] was 3.89; in the data set with MCF7 it was less than 4.00.
On to `O=C(c1ccccc1)c1cc2c(F)c(F)c(Sc3ccccc3Br)c(F)c2s1`, for which the figures for the pIC50 (in data set [1]; in the data set on MCF7) were 5.01 and less than 4.60, respectively.
`O=C(c1ccccc1)c1cc2c(F)c(F)c(Oc3ccccc3Br)c(F)c2s1`: the values for the negative logarithm of the IC50 (pIC50) (in data set [1]; in the data set with MCF7) were 4.80 and less than 4.60, respectively.
For `O=C(c1ccccc1)c1cc2c(F)c(F)c(-n3ccnc3)c(F)c2s1`, in that order: 4.48 and less than 4.22.
Consider `COC(=O)CSc1c(F)c(F)c2cc(C(=O)OC)sc2c1F`, for which the pIC50 in data set [1] was less than 5.00; in the data set with MCF7 it was less than 4.60.
Regarding `O=C(c1ccccc1)c1cc2c(F)c(F)c(-n3cnc4ccccc43)c(F)c2s1`, the pIC50 is 6.28 in data set [1] and less than 4.60 with MCF7. For the same molecule, the selectivity ratio in data set [2] was 50.
On to `O=C(CSc1c(F)c(F)c2cc(C(=O)c3ccccc3)sc2c1F)c1ccccc1`, for which the values for the pIC50 (in data set [1]; in the data set on MCF7) were less than 5.00 and less than 4.30, respectively.
For `CC(C)(C)c1ccc(Sc2c(F)c(F)c3cc(C(=O)c4ccccc4)sc3c2F)cc1`, in that order: 4.50 and less than 4.60.
`Nc1nc(N)nc(Nc2ccc([As]3SCC(CO)S3)cc2)n1` (configuration not stated) [MELARSOPROL] had a negative-log IC50 (pIC50) in data set [1] of 7.29.

Usually pIC50 stands for the negative decadic logarithm of the IC50, by convention in mol/L.
